From the M2OR odorant receptor database
Numbering of substitutions follows the chain as printed.

System: T1, OR8B2 S273F
T1 sequence (whole entry): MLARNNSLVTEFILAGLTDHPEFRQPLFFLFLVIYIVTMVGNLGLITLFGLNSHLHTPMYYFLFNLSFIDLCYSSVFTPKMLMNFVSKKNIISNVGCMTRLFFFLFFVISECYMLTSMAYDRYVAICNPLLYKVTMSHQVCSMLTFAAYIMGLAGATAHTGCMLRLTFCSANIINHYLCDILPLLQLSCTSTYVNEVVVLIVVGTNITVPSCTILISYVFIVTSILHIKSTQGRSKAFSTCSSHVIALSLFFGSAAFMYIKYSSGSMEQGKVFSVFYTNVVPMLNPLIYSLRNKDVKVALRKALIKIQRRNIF
Conditions: stereoisomer not certain
Summary of the method: (§1)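 Each receptor–molecule pair is labelled responsive or non-responsive (inactive) according to whether the original authors judged the measured signal statistically different from baseline. The data were taken from the main text and supplementary material of published papers and checked for typos and inconsistencies. Assay methods differed by source, with transient luciferase assays in mammalian cell lines being common.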
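Also: active if original authors judged signal statistically different from baseline.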

Odorant receptor agonist call, inactive:
CCCC(S)CCOC(C)=O (stereo not drawn)
CCC1OC(=O)C(O)=C1C (stereo not drawn)
CCCCCCC=CCCC=O
CC1=C(O)C(=O)C(C)O1 (stereo not drawn)
CCC1OC(C)=C(O)C1=O (stereo not drawn)
Cc1cnc(C)c(C)n1
CC1=C(O)C(=O)OC1C (stereo not drawn)
CC1=NC(C)C(C)S1 (stereo not drawn)

Target: T2, OR8B3 (Homo sapiens) (UniProt Q8NGG8)
T2 sequence (whole entry): T1 sequence (whole entry) with R24Q, I34V, T47I, N94Y, R100Q, T205I, T208M, F273S
Conditions: stereoisomer not certain
Summary of the method: as §1

Odorant receptor agonist call, inactive:
CCCC(S)CCOC(C)=O (stereo not drawn)
CCCCCC(S)C(C)CO (stereo not drawn)
CC(CO)CS (stereo not drawn)
CCCCCC(=O)C(C)C(C)=O (stereo not drawn)
CC(=O)c1c(C)c([N+](=O)[O-])c(C(C)(C)C)c([N+](=O)[O-])c1C
CCC1OC(=O)C(O)=C1C (stereo not drawn)
CCCCCCC=CCCC=O
CC1=C(O)C(=O)C(C)O1 (stereo not drawn)
CCC1OC(C)=C(O)C1=O (stereo not drawn)
CCC(S)C(C)CO (stereo not drawn)
CC1CCCCCCCCCCCCC(=O)C1 (stereo not drawn)
CCCCC(S)C(C)CO (stereo not drawn)
Cc1cnc(C)c(C)n1
CC1=C(O)C(=O)OC1C (stereo not drawn)
CC1=NC(C)C(C)S1 (stereo not drawn)
